Series [1] is described as follows: melting temperature; fluorescence melt of hairpins on a sequencing array, two-state fit, raised by 9.35 °C to match UV melts. The settings on record: sodium 0.088 M. In a few lines:
(§1)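 Two-state fits, bootstrapped, provided melting temperature and folding enthalpy from Cy3 fluorescence normalised to pre-quench Cy3 and to control constructs. Library hairpins with annealed Cy3 and quencher oligos were imaged on a sequenced MiSeq flow cell in 50 mM Na-HEPES pH 8.0, 25 mM NaCl, at 2.5 °C intervals up to 60 °C. Four replicates were combined with inverse-variance weighting. A 9.35 °C upward shift was applied to fitted temperatures to match UV melts.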

Series [2] can be described thus: folding enthalpy; higher = less favourable; fluorescence melt of hairpins on a sequencing array, two-state fit. The settings on record: sodium 0.088 M. In a few lines: as §1

Take GGCTCGGGAAACTGGGCC (((.(.(....).).))): the Tm in series [1] amounted to 48.9 °C. In series [2], the folding enthalpy is -36.7 kcal/mol.
Turning to GCATTGCGAAAGCAGAGC ((..(((....)))..)), the Tm in series [1] came out at 47.5 °C. Further, the folding enthalpy in series [2] was -18.2 kcal/mol.
The corresponding values for GAGAGCGGAAACGTTCTC ((((.((....)).)))) are 49.1 °C and -34.6 kcal/mol.
The corresponding values for GATCCCCACTGGGATC ((((((....)))))) are 62.2 °C and -35.3 kcal/mol.
As for GAGGAGAAATCCTC (((((....))))), the Tm in series [1] amounted to 43.4 °C. Further, the folding enthalpy in series [2] is -21.8 kcal/mol.
As to GTCAGAGGAAACCCTGAC (((((.(....).))))), the Tm in series [1] amounted to 43.8 °C. In addition, the folding enthalpy in series [2] is -32.4 kcal/mol.
The corresponding values for GCGGATCGCCGC ((((....)))) are 55.6 °C and -19.9 kcal/mol.
On to GTGTGTCGAAAGACCCAC (((.(((....))).))), for which the Tm in series [1] was found to be 49.4 °C. Further, the folding enthalpy in series [2] was -29 kcal/mol.
The matching figures for GCTTTGCGAAAGCCCAGC (((..((....))..))): 31.5 °C and -14.1 kcal/mol.
GTGCCGCGAAAGCGTCAC (((.(((....))).))): the Tm in series [1] was 61.7 °C. The folding enthalpy in series [2] was -29.1 kcal/mol.
For GCTATAGGAAACTGTAGC ((((.((....)).)))), the Tm in series [1] was found to be 43.5 °C. The folding enthalpy in series [2] is -32.8 kcal/mol.
On to GATCCTGGTCAGGATC ((((((....)))))), for which, in series [1], the Tm is 55.5 °C. Moreover, the folding enthalpy in series [2] is -41.8 kcal/mol.
GCAGACACGAAAGTGTGC (((..(((....)))))): the Tm in series [1] worked out at 46.8 °C. Besides, the folding enthalpy in series [2] is -15.3 kcal/mol.
GATCTCCCGCGAGATC ((((((....)))))): the Tm in series [1] was found to be 52.7 °C. The folding enthalpy in series [2] was -32.3 kcal/mol.
As to GTCTTAACGAAAGTTGAC (((..(((....)))))), in series [1], the Tm is 31.9 °C. Also, in series [2], the folding enthalpy is -15.8 kcal/mol.
The matching figures for GTGAGTGGAAACGTTCAC ((((..(....)..)))): 28.4 °C and -11.2 kcal/mol.
As for GCGCAGCGAAAGCCGTGC ((.(.((....)).).)), the Tm in series [1] came out at 46.2 °C. Also, the folding enthalpy in series [2] is -9.79 kcal/mol.
The matching figures for GATGCCGAAAGGCGCATC ((((((....)))..))): 32.6 °C and -9.01 kcal/mol.
As for GGTGGTGGAAACATCACC ((((.((....)).)))), the Tm in series [1] came out at 52.3 °C. The folding enthalpy in series [2] was -41.3 kcal/mol.
With GATCTCCGCTGAGATC ((((((....)))))), the Tm in series [1] is 53.1 °C. Also, the folding enthalpy in series [2] was -32.5 kcal/mol.
Take GGTGGCACGAAAGTGACC (((..(((....)))))): the Tm in series [1] is 45.6 °C. Moreover, the folding enthalpy in series [2] was -15.5 kcal/mol.
Turning to GCAGGGCGAAAGCCTAGC ((..(((....)))..)), the Tm in series [1] was 55.2 °C. For the same sequence, the folding enthalpy in series [2] is -18.9 kcal/mol.
The matching figures for GTCAGCGAAAGCTTGAC ((((((....))).))): 49.9 °C and -25.6 kcal/mol.
As to GATCGACATGTCGATC ((((((....)))))), the Tm in series [1] was found to be 61.3 °C. Further, the folding enthalpy in series [2] was -41.7 kcal/mol.
With GTCCGTGGAAACACAGAC (((.(((....))).))), the Tm in series [1] was determined as 40.5 °C. Also, the folding enthalpy in series [2] is -28.2 kcal/mol.
The corresponding values for GCCCCAGGAAACCAGGGC ((((..(....)..)))) are 45.6 °C and -23.4 kcal/mol.
The matching figures for GATCGCCAACGCGATC ((((((....)))))): 62.9 °C and -36.6 kcal/mol.
As to GTTAGCGAAAGCTGTAAC ((((((....)))..))), in series [1], the Tm is 31.6 °C. Further, the folding enthalpy in series [2] was -9.81 kcal/mol.
On to GGAGCCGAAAGGCGGTCC ((((((....)))..))), for which the Tm in series [1] worked out at 48.1 °C. In addition, in series [2], the folding enthalpy was -9.55 kcal/mol.
For the sequence GTATACGGAAACGTATAC (((((((....))))))), the Tm in series [1] was found to be 55.9 °C. Also, the folding enthalpy in series [2] is -44.8 kcal/mol.
As to GCAACGCGAAAGCCCTGC (((..((....))..))), the Tm in series [1] was 23.8 °C. Besides, the folding enthalpy in series [2] is -7.63 kcal/mol.
Turning to GTGCCCGAAAGGGATCAC ((((((....)))..))), the Tm in series [1] was found to be 40.3 °C. Further, in series [2], the folding enthalpy was -13.2 kcal/mol.
As to GGGCTTCGAAAGAAACCC (((.(((....))).))), the Tm in series [1] was 49.6 °C. The folding enthalpy in series [2] was -30.2 kcal/mol.
The matching figures for GATCAAAATATTGATC ((((((....)))))): 38.6 °C and -26.6 kcal/mol.
The corresponding values for GACAGCGAAAGCTTAGTC ((((((....)))..))) are 38.1 °C and -19 kcal/mol.
The corresponding values for GCCCGTCCGAAAGGAGGC (((..(((....)))))) are 43.6 °C and -13.9 kcal/mol.
GGTCCCGAAAGGGCGACC ((((((....)))..))): the Tm in series [1] is 46 °C. Moreover, the folding enthalpy in series [2] was -14.3 kcal/mol.
The matching figures for GACAGGCGAAAGCCCGTC (((.(((....))).))): 52.9 °C and -22.3 kcal/mol.
The matching figures for GTCCCCGAAAGGGGTGAC ((((((....)))..))): 45 °C and -8.1 kcal/mol.
The matching figures for GCTGGGCGAAAGCTAAGC (((..((....))..))): 53.9 °C and -22.1 kcal/mol.
As for GGCAGACGAAAGTCCGCC (((.(((....))).))), the Tm in series [1] came out at 60.2 °C. In addition, in series [2], the folding enthalpy was -39.2 kcal/mol.
The matching figures for GAATGCCGAAAGGCCTTC (((.(((....))).))): 41.3 °C and -17 kcal/mol.
Consider GCCGGGGGAAACCCCGAC (.(((((....))))).), for which the Tm in series [1] was 51.8 °C. Further, the folding enthalpy in series [2] was -13.2 kcal/mol.
The corresponding values for GGGGTCGAAAGACTACCC ((((((....)))..))) are 45.2 °C and -18 kcal/mol.
GTCGCGGGAAACCGTGAC (((.(((....))).))): in series [1], the Tm was 59.8 °C. For the same sequence, the folding enthalpy in series [2] is -35.2 kcal/mol.
For the sequence GGCCCTCGAAAGAGGCC (((.(((....)))))), the Tm in series [1] is 58.4 °C. The folding enthalpy in series [2] was -21.3 kcal/mol.
For GATCAGAGGCCTGATC ((((((....)))))), the Tm in series [1] was found to be 48.5 °C. In addition, the folding enthalpy in series [2] was -34.6 kcal/mol.
The corresponding values for GTAAAACGAAAGTTTAC (((.(((....)))))) are 35.2 °C and -17.4 kcal/mol.
The matching figures for GGGGCCGAAAGGCTACCC ((((((....)))..))): 53.2 °C and -14.8 kcal/mol.
With GCGAGCACTCGC ((((....)))), the Tm in series [1] turned out to be 56.8 °C. Besides, the folding enthalpy in series [2] is -26.4 kcal/mol.
Take GCAACCGAAAGGTTATGC ((((((....)))..))): the Tm in series [1] amounted to 44.1 °C. In addition, the folding enthalpy in series [2] is -12.3 kcal/mol.
As to GGCGGGGGAAACCCCGTC (.(((((....))))).), the Tm in series [1] is 65.1 °C. In series [2], the folding enthalpy is -22.7 kcal/mol.
The matching figures for GATCCTGAATAGGATC ((((((....)))))): 59 °C and -39.2 kcal/mol.
The matching figures for GTATTGCGAAAGCATAC (((.(((....)))))): 45 °C and -12.2 kcal/mol.
For the sequence GCAAATGCGAAAGCATGC (((..(((....)))))), the Tm in series [1] came to 51.4 °C. Besides, in series [2], the folding enthalpy was -15 kcal/mol.

The record behind these values is the array DNA melting data of Ke et al. (doi:10.1101/2024.01.08.574731).
